Laboratory results reported in ChEMBL document CHEMBL2163238, “Design, synthesis, and biological evaluation of N-alkylated deoxynojirimycin (DNJ) derivatives for the treatment of dengue virus infection” (J Med Chem, 2012).
≈ marks a conversion by molar mass, not a printed value. Calls of active or inactive are those of the source. No cut-off for these calls is given here.

Columns and labels:
[1] = Antiviral activity against 1 MOI BVDV NADL infected in MDBK cells assessed as reduction in viral titer after 22 hrs; format: functional, cell-based, Bovine viral diarrhea virus 1-NADL; details: Bovine viral diarrhea virus isolates and strains, MDBK, 22 h
In short: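 MDBK cells (2×10^5) infected 24 h after seeding with BVDV NADL at MOI 1, with 1 h adsorption at 37 °C. Washed, then compounds at 0.1–100 μM. Media harvested 22 h post-infection and plaque-titrated on MDBK under 1% methylcellulose for 3 days. Plaques counted directly or after neutral red staining. EC50 from dose–response curves, mean of 3 independent experiments.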

CYP2D6 = CYP2D6 (Homo sapiens, UniProt P10635); assay: Inhibition of human CYP2D6 at 10 uM; format: ADME
Chain of CYP2D6 (P10635 whole entry, canonical isoform): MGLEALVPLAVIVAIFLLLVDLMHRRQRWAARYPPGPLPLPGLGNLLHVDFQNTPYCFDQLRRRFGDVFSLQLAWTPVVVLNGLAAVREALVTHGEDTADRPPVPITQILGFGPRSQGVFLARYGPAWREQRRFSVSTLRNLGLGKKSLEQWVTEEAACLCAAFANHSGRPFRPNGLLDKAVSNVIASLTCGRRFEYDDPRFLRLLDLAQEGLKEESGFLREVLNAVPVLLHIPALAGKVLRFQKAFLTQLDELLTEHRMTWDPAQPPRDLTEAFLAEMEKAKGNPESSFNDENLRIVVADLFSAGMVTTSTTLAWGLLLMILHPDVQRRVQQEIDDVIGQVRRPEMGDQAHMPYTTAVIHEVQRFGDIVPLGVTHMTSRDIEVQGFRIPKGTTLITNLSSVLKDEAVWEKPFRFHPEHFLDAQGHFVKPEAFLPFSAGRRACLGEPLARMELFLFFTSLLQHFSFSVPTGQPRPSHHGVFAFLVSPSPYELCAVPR
In short: (§1)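 Inhibition of CYP isoforms by compounds tested at 10 μM, given as percent inhibition; contract in vitro ADME panel.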

[2] = Cytotoxicity against MDBK cells assessed as cell viability by MTT assay; format: cell-based, Bos taurus; details: cattle
[3] = Plasma protein binding in human plasma; format: ADME, cell-free; details: read-out: PPB (converted)
In short: (§2)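 Binding of compound to human, rat or mouse plasma protein, reported as % bound.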

[4] = Aqueous solubility in PBS at pH 7.4; format: physicochemical; details: buffer
CYP3A4 [5] = target: T1, CYP3A4 (Homo sapiens, UniProt P08684); assay: Inhibition of human CYP3A4 using midazolam as substrate at 10 uM; format: ADME; details: probe midazolam
T1 sequence (P08684 whole entry, canonical isoform): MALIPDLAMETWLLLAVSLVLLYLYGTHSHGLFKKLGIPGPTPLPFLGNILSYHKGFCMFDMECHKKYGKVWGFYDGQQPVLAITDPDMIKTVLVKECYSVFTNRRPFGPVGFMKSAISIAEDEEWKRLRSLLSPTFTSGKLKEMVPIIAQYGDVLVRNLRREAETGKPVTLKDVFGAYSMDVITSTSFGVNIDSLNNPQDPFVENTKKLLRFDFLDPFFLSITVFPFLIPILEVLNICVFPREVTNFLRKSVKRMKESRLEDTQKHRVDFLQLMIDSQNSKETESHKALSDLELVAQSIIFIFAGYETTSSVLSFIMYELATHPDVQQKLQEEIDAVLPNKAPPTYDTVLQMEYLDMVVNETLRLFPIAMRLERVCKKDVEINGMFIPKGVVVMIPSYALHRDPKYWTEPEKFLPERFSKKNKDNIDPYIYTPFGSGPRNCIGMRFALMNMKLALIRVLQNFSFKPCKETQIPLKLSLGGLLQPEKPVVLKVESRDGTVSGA
In short: (§3)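 Inhibition of CYP isoforms with compound at 10 μM, reported as % inhibition. CYP3A4 run with midazolam or testosterone as substrate.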

[6] = Cytotoxicity against BHK cells assessed as cell viability by MTT assay; format: cell-based, Mesocricetus auratus; details: hamster
dengue virus type 2 = assay: Antiviral activity against 0.01 MOI DENV-2 NGC infected in BHK cells assessed as reduction in viral titer after 48 hrs; format: functional, organism-based
In short: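 BHK cells infected with DENV-2 New Guinea C at MOI 0.01 for 1 h. Inoculum removed, then compounds at 0.1–100 μM for 48 h at 37 °C. Supernatants titrated on Vero monolayers as 10-fold dilutions under 0.5% methylcellulose for 3–5 days. Foci detected by 4G2 immunostaining or crystal violet plaques. EC50 from dose–response curves, mean of 3 independent experiments.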

Cytochrome P450 3A4 = Cytochrome P450 3A4 (Homo sapiens, UniProt P08684); assay: (§4) Inhibition of human CYP3A4 using testosterone as substrate at 10 uM; format: ADME; details: 10 µM; in short: as §3
Chain of Cytochrome P450 3A4 (P08684 whole entry): as the sequence (P08684 whole entry, canonical isoform) above

[7] = Metabolic stability in human liver microsomes at 60 mins; format: ADME, Microsome; details: read-out: Stability
[8] = Plasma protein binding in rat plasma; format: ADME, cell-free; details: read-out: PPB (converted); in short: as §2
[9] = Metabolic stability in mouse liver microsomes at 60 mins; format: ADME, Microsome; details: read-out: Stability
CYP2C9 = CYP2C9 (Homo sapiens, UniProt P11712); assay: Inhibition of human CYP2C9 at 10 uM; format: ADME; in short: as §1
Chain of CYP2C9 (P11712 whole entry): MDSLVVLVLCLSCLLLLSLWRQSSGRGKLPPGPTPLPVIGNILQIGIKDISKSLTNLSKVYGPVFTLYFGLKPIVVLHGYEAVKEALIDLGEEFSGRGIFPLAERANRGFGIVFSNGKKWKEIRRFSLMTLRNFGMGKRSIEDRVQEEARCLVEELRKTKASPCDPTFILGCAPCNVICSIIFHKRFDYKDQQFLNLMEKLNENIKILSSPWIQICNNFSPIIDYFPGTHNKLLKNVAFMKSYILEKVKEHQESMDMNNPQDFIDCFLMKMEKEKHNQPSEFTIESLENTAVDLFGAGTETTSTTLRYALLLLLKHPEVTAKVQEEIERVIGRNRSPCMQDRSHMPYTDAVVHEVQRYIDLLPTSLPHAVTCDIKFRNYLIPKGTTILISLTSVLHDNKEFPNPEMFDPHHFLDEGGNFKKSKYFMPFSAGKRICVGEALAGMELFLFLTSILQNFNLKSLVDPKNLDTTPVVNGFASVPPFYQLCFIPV

[10] = Aqueous solubility in PBS at pH 4; format: physicochemical; details: buffer
[11] = Metabolic stability in rat liver microsomes at 60 mins; format: ADME, Microsome; details: read-out: Stability
CYP1A2 = target: T2, CYP1A2 (Homo sapiens, UniProt P05177); assay: Inhibition of human CYP1A2 at 10 uM; format: ADME; in short: as §3
T2 sequence (P05177 whole entry): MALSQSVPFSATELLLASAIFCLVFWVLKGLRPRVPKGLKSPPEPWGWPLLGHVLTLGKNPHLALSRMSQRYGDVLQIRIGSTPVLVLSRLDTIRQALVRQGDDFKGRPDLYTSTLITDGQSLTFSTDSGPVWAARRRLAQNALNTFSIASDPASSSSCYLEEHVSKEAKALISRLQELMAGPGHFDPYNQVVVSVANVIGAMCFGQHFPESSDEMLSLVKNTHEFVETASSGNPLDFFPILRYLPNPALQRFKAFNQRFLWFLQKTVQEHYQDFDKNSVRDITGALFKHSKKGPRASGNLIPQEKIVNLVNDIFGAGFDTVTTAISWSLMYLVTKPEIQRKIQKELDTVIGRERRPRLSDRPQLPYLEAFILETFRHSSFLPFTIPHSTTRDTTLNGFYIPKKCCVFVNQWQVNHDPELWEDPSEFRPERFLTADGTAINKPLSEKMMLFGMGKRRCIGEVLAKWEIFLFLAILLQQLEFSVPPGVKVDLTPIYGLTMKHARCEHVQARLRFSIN

[12] = Plasma protein binding in mouse plasma; format: ADME, cell-free; details: read-out: PPB (converted); in short: as §2
CYP2C19 = CYP2C19 (Homo sapiens, UniProt P33261); assay: Inhibition of human CYP2C19 at 10 uM; format: ADME; in short: as §3
Chain of CYP2C19 (P33261 whole entry): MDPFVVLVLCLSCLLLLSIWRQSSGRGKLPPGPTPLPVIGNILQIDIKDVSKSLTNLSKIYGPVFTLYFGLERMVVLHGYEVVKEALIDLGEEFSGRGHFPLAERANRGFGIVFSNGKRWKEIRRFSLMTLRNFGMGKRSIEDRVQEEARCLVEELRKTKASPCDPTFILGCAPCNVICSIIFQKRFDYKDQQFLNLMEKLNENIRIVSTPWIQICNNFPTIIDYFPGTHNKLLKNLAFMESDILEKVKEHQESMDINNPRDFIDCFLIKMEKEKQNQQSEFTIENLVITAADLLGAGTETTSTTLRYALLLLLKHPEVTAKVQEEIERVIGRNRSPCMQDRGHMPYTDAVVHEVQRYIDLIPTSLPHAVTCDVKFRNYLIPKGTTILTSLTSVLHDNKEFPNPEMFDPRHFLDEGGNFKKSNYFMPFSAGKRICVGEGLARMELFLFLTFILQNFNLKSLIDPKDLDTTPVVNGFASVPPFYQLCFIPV

[13] = Cytotoxicity against human Huh7.5 cells assessed as cell viability by DRAQ5 and Sapphire 700 staining; details: huh-7
Dengue virus = assay: Antiviral activity against 0.01 MOI DENV infected in human Huh7.5 cells assessed as reduction in viral […] protein level at 0.1 to 100 uM after 2 days by Western blotting; format: functional, organism-based; details: Huh-7
CYP3A4 [14] = target: T1, CYP3A4; assay: as §4; format: ADME; details: probe testosterone; in short: as §3
MDBK = assay: Competitive inhibition of endoplasmic reticulum-resident alpha-glucosidase in MDBK cells infected with 1 MOI BVDV assessed as decrease in viral E2 protein mobility at 0.8 to 100 uM after 24 hrs by Western blotting; format: cell-based; details: Bos taurus
In short: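 MDBK cells infected with BVDV at MOI 1 for 1 h, then compounds at 0.8, 4.0, 20 and 100 μM. Cells lysed in Laemmli buffer, run on 12% polyacrylamide gel and transferred to nitrocellulose. BVDV E2 mobility probed with monoclonal WB166 and β-actin detected in parallel. IR-dye secondary antibody, Odyssey imaging.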

[15] = Selectivity index, ratio of CC50 for BHK cells to EC50 for DENV-2 NGC infected in BHK cells
In short: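 BHK cells infected with DENV-2 New Guinea C at MOI 0.01 for 1 h, then compounds at 0.1–100 μM for 48 h at 37 °C. Supernatant titrated on Vero cells under 0.5% methylcellulose, 3–5 days; foci by 4G2 immunostaining or crystal violet plaques. EC50 from yield curves; MTT CC50 in uninfected BHK; SI = CC50/EC50.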

[16] = Selectivity index, ratio of CC50 for MDBK cells to EC50 for BVDV NADL infected in MDBK cells
In short: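 MDBK cells infected with BVDV NADL at MOI 1, 1 h at 37 °C, washed, then compounds at 0.1–100 μM. Media harvested at 22 h, plaque-titrated on MDBK under 1% methylcellulose for 3 days, neutral red or direct count. EC50 from yield curves; MTT CC50 in uninfected MDBK; SI = CC50/EC50.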

Structure (SMILES)	EC50 [1]	inhibition at 10 µM (CYP2D6)	CC50 [2]	fraction unbound [3]	solubility [4]	inhibition at 10 µM (CYP3A4 [5])	CC50 [6]	EC50 (dengue virus type 2)	inhibition (INH) (Cytochrome P450 3A4)	remaining at 1 h [7]	fraction unbound [8]	remaining at 1 h [9]	inhibition at 10 µM (CYP2C9)	solubility [10]	remaining at 1 h [11]	inhibition at 10 µM (CYP1A2)	fraction unbound [12]	inhibition at 10 µM (CYP2C19)	Activity [13]	Activity (dengue virus type 2)	further results
OC[C@@H]1[C@@H](O)[C@H](O)[C@@H](O)CN1CCCCCCOc1cccc(C(F)(F)F)c1	1500 nM	3.4%	> 500000 nM	0.07	278 µM (≈ 113 µg/mL)	-18.5%	400000 nM	400 nM	3.2%	94%	0.1	92%	37.6%	281 µM (≈ 114 µg/mL)	81%	0.2%	0.08	-2.5%			
OC[C@@H]1[C@@H](O)[C@H](O)[C@@H](O)CN1CCCCCCOC1CCCCCC1	1400 nM	2.5%	> 500000 nM	0.29	295 µM (≈ 106 µg/mL)	21.2%	> 500000 nM	500 nM	3.1%	89%	0.35	92%	5%	286 µM (≈ 103 µg/mL)	90%	9%	0.15	-4.9%	Non-toxic	Dose-dependent effect	Activity (Dengue virus): Active
CCCC(CCC)OCCCCCCN1C[C@H](O)[C@@H](O)[C@H](O)[C@H]1CO	600 nM	9.1%	> 500000 nM	0.09	302 µM (≈ 109 µg/mL)	2.5%	425000 nM	300 nM	4.2%	73%	0.23	77%	43.5%	290 µM (≈ 105 µg/mL)	80%	2%	0.17	-1.1%			
Cc1cccc(OCCCCCCN2C[C@H](O)[C@@H](O)[C@H](O)[C@H]2CO)c1	600 nM	12.8%	> 500000 nM	0.2	286 µM (≈ 101 µg/mL)	28.7%	> 500000 nM	600 nM	2.3%	87%	0.21	[…]	8.9%	279 µM (≈ 98.6 µg/mL)	81%	21.4%	0.17	3.9%			
CCCOc1cccc(CCCN2C[C@H](O)[C@@H](O)[C@H](O)[C@H]2CO)c1	1200 nM	11%	> 500000 nM	0.32	288 µM (≈ 97.8 µg/mL)	8.6%	> 500000 nM	300 nM		99%	0.43	87%	10.5%	281 µM (≈ 95.4 µg/mL)	97%	15.9%	0.4	2.8%	Non-toxic	Dose-dependent effect	inhibition at 10 µM (CYP3A4 [14]): 0.7%; inhibition (MDBK): Active; Activity (Dengue virus): Active
COc1ccccc1OCCCCCCN1C[C@H](O)[C@@H](O)[C@H](O)[C@H]1CO	1000 nM	8.7%	> 500000 nM	0.35	293 µM (≈ 108 µg/mL)	12.1%	> 500000 nM	800 nM		99%	0.3	92%	11.7%	286 µM (≈ 106 µg/mL)	98%	-1.6%	0.31	-4.4%			inhibition at 10 µM (CYP3A4 [14]): -2.4%
OC[C@@H]1[C@@H](O)[C@H](O)[C@@H](O)CN1CCCCCCOCc1ccccc1	1500 nM	9.1%	> 500000 nM	0.48	288 µM (≈ 102 µg/mL)	6.6%	> 500000 nM	400 nM	3.3%	104%	0.51	97%	10.7%	282 µM (≈ 99.7 µg/mL)	91%	17.3%	0.47	14.2%	Non-toxic	Dose-dependent effect	Activity (Dengue virus): Active
OC[C@@H]1[C@@H](O)[C@H](O)[C@@H](O)CN1CCCCCCOC1CCCCC1	400 nM		480000 nM				> 500000 nM	1600 nM													Ratio CC50/EC50 [15]: >312; Ratio CC50/EC50 [16]: 1200; inhibition (MDBK): Active
Cc1ccccc1OCCCCCCN1C[C@H](O)[C@@H](O)[C@H](O)[C@H]1CO	400 nM		> 500000 nM				450000 nM	500 nM													Ratio CC50/EC50 [15]: 900; Ratio CC50/EC50 [16]: >1250
OC[C@@H]1[C@@H](O)[C@H](O)[C@@H](O)CN1CCCCCCOc1cccc(F)c1	500 nM	10.3%	> 500000 nM	0.22	283 µM (≈ 101 µg/mL)	-2.3%	> 500000 nM	400 nM		87%	0.29	104%	6.2%	271 µM (≈ 96.9 µg/mL)	[…]	0.2%	0.21	0.7%	Non-toxic	Dose-dependent effect	inhibition at 10 µM (CYP3A4 [14]): -2.3%; Activity (Dengue virus): Active
